# Reference: ChEMBL document CHEMBL1145071, “Oxindole-based compounds are selective inhibitors of Plasmodium falciparum cyclin dependent protein kinases” (J Med Chem, 2003)
# pIC50: −log10 of the molar value.
# Legend:
# Protein kinase Pfmrk = molecular target: T1, Protein kinase Pfmrk (Plasmodium falciparum, UniProt P90584); test: Inhibitory activity against Plasmodium falciparum cyclin dependent protein kinase, Pfmrk
# T1 sequence (P90584 whole entry): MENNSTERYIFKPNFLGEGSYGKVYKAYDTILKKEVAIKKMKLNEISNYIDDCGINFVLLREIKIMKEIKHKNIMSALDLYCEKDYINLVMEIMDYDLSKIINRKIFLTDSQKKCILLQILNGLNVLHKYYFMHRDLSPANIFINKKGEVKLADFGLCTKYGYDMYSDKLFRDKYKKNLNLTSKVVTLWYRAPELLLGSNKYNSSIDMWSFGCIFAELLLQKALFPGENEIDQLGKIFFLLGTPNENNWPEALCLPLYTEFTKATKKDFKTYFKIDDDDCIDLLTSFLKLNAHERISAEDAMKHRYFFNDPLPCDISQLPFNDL
# Plasmodium falciparum [1] = test: Inhibitory activity against Plasmodium falciparum W2; type: functional, organism-based
# Method in brief: (§1)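 Cultured D6 (chloroquine-sensitive) and W2 (chloroquine-resistant) clones in A+ red cells, 6% hematocrit, 10% human serum, 90% N2/5% O2/5% CO2. Cultures at 3% parasitemia with at least 70% rings placed in drug-precoated wells for 24 h. [3H]-hypoxanthine then added for a further 18 h; uptake counted after harvest. IC50 from four-parameter nonlinear regression.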
# Plasmodium falciparum [2] = test: Inhibitory activity against Plasmodium falciparum D6; type: functional, organism-based; method in brief: as §1
# PFPK5(P.falciparum) = PFPK5(P.falciparum) (Plasmodium falciparum, UniProt P61075); test: Inhibition of Plasmodium falciparum cyclin dependent protein kinase, PfPK5
# PFPK5(P.falciparum), sequence (P61075 whole entry, looked up): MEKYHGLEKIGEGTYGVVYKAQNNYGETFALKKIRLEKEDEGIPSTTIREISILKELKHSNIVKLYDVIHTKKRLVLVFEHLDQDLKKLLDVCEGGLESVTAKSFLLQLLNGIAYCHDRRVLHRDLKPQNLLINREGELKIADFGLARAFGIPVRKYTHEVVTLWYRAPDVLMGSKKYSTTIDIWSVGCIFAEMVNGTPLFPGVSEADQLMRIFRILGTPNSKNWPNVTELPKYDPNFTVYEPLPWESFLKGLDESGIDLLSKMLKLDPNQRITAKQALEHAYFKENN
# [3] = molecular target: Cyclin-dependent kinase 1/cyclin B (Homo sapiens, UniProt P06493); test: Inhibition of human Cyclin-dependent kinase 1 cyclin B; type: protein-complex assay
Compound,pIC50 (Protein kinase Pfmrk),pIC50 (Plasmodium falciparum [1]),pIC50 (Plasmodium falciparum [2]),pIC50 (PFPK5(P.falciparum)),pIC50 [3]
Cn1cnc2c(NCc3ccccc3)nc(NCCO)nc21 [OLOMOUCINE],< 3.00,5.10,5.57,–,–
"CN[C@@H]1C[C@H]2O[C@@](C)([C@@H]1OC)n1c3ccccc3c3c4c(c5c6ccccc6n2c5c31)C(=O)NC4 (single isomer, unassigned) [STAUROSPORINE]",5.40,6.82,6.72,–,–
O=C1Cc2c([nH]c3ccc(Br)cc23)-c2ccccc2N1 [KENPAULLONE],4.82,5.42,5.42,–,–
Cc1ccc(C(=O)/C=C2/C(=O)Nc3ccc(Br)cc32)cc1,5.54,< 4.84,< 4.84,3.92,4.54
O=C1Nc2ccc(Br)cc2/C1=C\C(=O)c1ccc(F)cc1,5.85,< 4.84,< 4.84,3.72,4.54
C/N=C/c1c(O)[nH]c2ccccc12,< 4.24,–,–,–,–
COC(=O)[C@@]1(Cc2ccc(O)c(CC=C(C)C)c2)OC(=O)C(O)=C1c1ccc(O)cc1 [BUTYROLACTONE I],4.03,4.93,4.93,–,–
COc1ccc2c(c1)/C(=C1/SC(=S)NC1=O)C(=O)N2,4.77,–,–,–,–
CCOC(=O)/C(C#N)=C1/C(=O)Nc2ccccc21,4.38,–,–,–,–
O=C1Cc2c([nH]c3ccc([N+](=O)[O-])cc23)-c2ccccc2N1 [ALSTERPAULLONE],4.29,5.37,5.37,–,–
O=C1Nc2ccc(Br)cc2/C1=C/C(=O)c1ccccc1,5.51,< 4.82,< 4.82,3.92,4.52
COc1cc2ncnc(Nc3cccc(O)c3)c2cc1OC,3.77,–,–,–,–
O=C1NC(=S)S/C1=C1\C(=O)Nc2ccc(F)cc21,< 4.72,–,–,–,–
CC(C)[C@H](CO)Nc1nc(Nc2cccc(Cl)c2)c2ncn(C(C)C)c2n1 [PURVALANOLA],4.59,5.04,5.59,–,–
CC[C@H](CO)Nc1nc(NCc2ccccc2)c2ncn(C(C)C)c2n1 [SELICICLIB],< 3.00,4.55,4.48,–,–
O=Nc1c(-c2c(O)[nH]c3ccccc23)[nH]c2ccccc12 [INDIRUBIN-3-MONOXIME],4.52,5.96,6.22,–,–

# More lines, now with the values ahead:
pIC50 (Protein kinase Pfmrk),pIC50 (Plasmodium falciparum [1]),pIC50 (Plasmodium falciparum [2]),pIC50 (PFPK5(P.falciparum)),pIC50 [3],Compound
< 4.68,–,–,–,–,O=C1Nc2ccccc2/C1=C\C1CCCCN1 (configuration not stated)
5.46,< 4.82,< 4.82,3.89,4.92,O=C1Nc2ccccc2/C1=C/C(=O)c1ccc(Br)cc1
4.62,–,–,–,–,N#C/C(C(N)=O)=C1\C(=O)Nc2ccccc21
5.37,–,–,–,–,O=C1Nc2ccccc2/C1=C\c1ccc(C(F)(F)F)cc1
< 4.36,–,–,–,–,CC(C)(C)C(=O)/C=C1/C(=O)Nc2ccccc21
< 4.43,–,–,–,–,CC(=O)/C=C1/C(=O)Nc2ccccc21
< 4.38,–,–,–,–,O=C1Nc2ccccc2/C1=C\c1ccc(O)cc1
5.40,< 4.70,< 4.70,3.82,< 4.80,O=C1Nc2ccccc2/C1=C\C(=O)c1ccccc1
< 4.43,–,–,–,–,O=C1Nc2ccccc2/C1=C\c1ccc(Cl)cc1
4.77,–,–,–,–,O=C1Nc2ccccc2/C1=C\c1c(Cl)cccc1Cl
